Measurements gathered from unrelated publications.
Compare with care: the assays were run in different laboratories.
Organism: Staphylococcus aureus

SMILES | effect on | technique | strain | time | setting | measurement | value
CO[C@@H]1[C@@H](OC(N)=O)[C@@H](O)[C@H](Oc2ccc3c(O)c(NC(=O)c4ccc(O)c(CC=C(C)C)c4)c(=O)oc3c2C)OC1(C)C | microbial growth |  | MRSA |  | drug-resistant strain, clinical isolate | MIC | 0.25 µg/mL
CN[C@H](CC(C)C)C(=O)N[C@H]1C(=O)N[C@@H](CC(N)=O)C(=O)N[C@H]2C(=O)N[C@H]3C(=O)N[C@H](C(=O)N[C@H](C(=O)O)c4cc(O)cc(O)c4-c4cc3ccc4O)[C@H](O)c3ccc(c(Cl)c3)Oc3cc2cc(c3O[C@@H]2O[C@H](CO)[C@@H](O)[C@H](O)[C@H]2O[C@H]2C[C@](C)(N)[C@H](O)[C@H](C)O2)Oc2ccc(cc2Cl)[C@H]1O | microbial killing |  | ATCCBAA1717 MRSA |  |  | MBC | 1.95 µg/mL
O=c1ccc2nc3ccc(OCc4ccc([N+](=O)[O-])o4)cc3oc-2c1 | microbial growth |  |  | 24 h |  | MIC | > 32 µg/mL
CN[C@H](CC(C)C)C(=O)N[C@H]1C(=O)N[C@@H](CC(N)=O)C(=O)N[C@H]2C(=O)N[C@H]3C(=O)N[C@H](C(=O)N[C@H](C(=O)O)c4cc(O)cc(O)c4-c4cc3ccc4O)[C@H](O)c3ccc(c(Cl)c3)Oc3cc2cc(c3O[C@@H]2O[C@H](CO)[C@@H](O)[C@H](O)[C@H]2O[C@H]2C[C@](C)(N)[C@H](O)[C@H](C)O2)Oc2ccc(cc2Cl)[C@H]1O | microbial killing | broth dilution | MRSA |  | drug-resistant strain | MBC | 0.67 µM
COc1c(N2C[C@@H]3CCCN[C@@H]3C2)c(F)cc2c(=O)c(C(=O)O)cn(C3CC3)c12 | microbial growth |  | ATCC29213 |  |  | MIC | 0.07 µM
Oc1c(Cl)cc(Cl)cc1-c1[nH]c(Cl)c(Cl)c1Cl | microbial growth |  | ATCC29213 MSSA |  |  | MIC | 0.29 µM
C[C@@H]1CN2c3c(cc4c(N5C(=O)OC[C@@H]5C)noc4c3F)CC3(C(=O)NC(=O)NC3=O)[C@H]2[C@H](C)O1 | microbial growth | broth dilution | ATCC29213 |  |  | MIC | 1 µg/mL
C[C@H]1COc2c(N3CCN(C)CC3)c(F)cc3c(=O)c(C(=O)O)cn1c23 | microbial killing |  | ATCCBAA1717 MRSA |  |  | MBC | 0.48 µg/mL
COc1c(N2CC3CCCNC3C2)c(F)cc2c(=O)c(C(=O)OCc3cnc([N+](=O)[O-])s3)cn(C3CC3)c12 (stereo not drawn) | microbial growth |  | ATCC29213 |  |  | MIC | 0.09 µM
